Results: ChEMBL document CHEMBL1759840, “2,3-Substituted quinoxalin-6-amine analogs as antiproliferatives: a structure-activity relationship study” (2011)
Calls of active or inactive are those of the source. The calls are words filed in the database; no cut-off is given here.

What was measured:
Format in all cases: functional
SK-OV-3 = assay: Growth inhibition of human SKOV3 cells at 20 uM after 72 hrs by alamar blue assay; settings: for inhibition of growth at 20 µM: SK-OV-3, 72 h, read-out: GI
Summary of the method: (§1)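 Single-concentration screen at 20 μM with 72 h exposure across a panel of cancer lines: lung A549, pancreatic AsPC1, colon HT29, breast MDA-MB-231, prostate PC3, ovarian SKOV3 and bone U2OS. Growth inhibition read after 72 h.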

U2OS = assay: Growth inhibition of human U2OS cells at 20 uM after 72 hrs by alamar blue assay; settings: for inhibition of growth at 20 µM: read-out: GI; summary of the method: as §1
A549 = assay: Growth inhibition of human A549 cells at 20 uM after 72 hrs by alamar blue assay; settings: for inhibition of growth at 20 µM: A549, 72 h, read-out: GI; summary of the method: as §1
HT-29 = assay: Growth inhibition of human HT-29 cells at 20 uM after 72 hrs by alamar blue assay; settings: for inhibition of growth at 20 µM: HT-29, 72 h, read-out: GI; summary of the method: as §1
ASPC1 = assay: Growth inhibition of human AsPC1 cells at 20 uM after 72 hrs by alamar blue assay; settings: for inhibition of growth at 20 µM: ASPC1, 72 h, read-out: GI; summary of the method: as §1
PC-3 = assay: Growth inhibition of human PC3 cells at 20 uM after 72 hrs by alamar blue assay; settings: for inhibition of growth at 20 µM: PC-3, 72 h, read-out: GI; summary of the method: as §1
MDA-MB-231 = assay: Growth inhibition of human MDA-MB-231 cells at 20 uM after 72 hrs by alamar blue assay; settings: for inhibition of growth at 20 µM: MDA-MB-231, 72 h, read-out: GI; summary of the method: as §1

SMILES	inhibition of growth at 20 µM (SK-OV-3)	inhibition of growth at 20 µM (U2OS)	inhibition of growth at 20 µM (A549)	growth inhibition (GI) (HT-29)	inhibition of growth at 20 µM (ASPC1)	inhibition of growth at 20 µM (PC-3)	inhibition of growth at 20 µM (MDA-MB-231)	growth inhibition (GI) (SK-OV-3)	growth inhibition (GI) (U2OS)	growth inhibition (GI) (A549)	growth inhibition (GI) (ASPC1)	growth inhibition (GI) (PC-3)	growth inhibition (GI) (MDA-MB-231)	inhibition of growth at 20 µM (HT-29)
O=C(Nc1ccc2nc(-c3ccccc3)c(-c3ccccc3)nc2c1)N1CCCC1	18.5%	54.2%	11%	inactive	29.4%	56.9%	16.7%							
Cc1ccc(S(=O)(=O)N(c2ccc3nc(-c4ccco4)c(-c4ccco4)nc3c2)S(=O)(=O)c2ccc(C)cc2)cc1				inactive				inactive	inactive	inactive	inactive	inactive	inactive	
Cc1nc2ccc(NC(=O)N3CCCC3)cc2nc1C				inactive				inactive	inactive	inactive	inactive	inactive	inactive	
O=C(Nc1ccc(F)cc1)Nc1ccc2nc(-c3ccco3)c(-c3ccco3)nc2c1		55.6%	> 100%		> 100%	90.7%	38.4%	inactive						74.2%
O=[N+]([O-])c1ccc(NC(=S)Nc2ccc3nc(-c4ccccc4)c(-c4ccccc4)nc3c2)cc1	55.8%	76.1%	16.6%		55.5%	81%	72.6%							81.2%
O=C(Nc1ccc(Cl)cc1)Nc1ccc2nc(-c3ccco3)c(-c3ccco3)nc2c1	55.8%	87.4%	99.2%		81.1%	86.4%	92.5%							86.3%
S=C(Nc1ccccc1)Nc1ccc2nc(-c3ccco3)c(-c3ccco3)nc2c1		21.4%	18%			56.8%	19.1%	inactive			inactive			26.1%
O=C(Nc1ccccc1)Nc1ccc2nc(-c3ccco3)c(-c3ccco3)nc2c1	24.7%	59.6%	54.6%		9.6%	70.6%	31.3%							52.1%
O=C(Nc1ccccc1)Nc1ccc2nc(-c3cccs3)c(-c3cccs3)nc2c1				inactive				inactive	inactive	inactive	inactive	inactive	inactive	
O=C(Nc1ccc(-c2ccccc2)cc1)Nc1ccc2nc(-c3ccco3)c(-c3ccco3)nc2c1		46.9%	13.8%			88.5%	50.2%	inactive			inactive			72.4%
Cc1ccc(S(=O)(=O)c2c(N)ccc3nc(C)c(C)nc23)cc1				inactive				inactive	inactive	inactive	inactive	inactive	inactive	
